An excerpt weighted towards active compounds, which were near 4.2% of everything screened.
Ins promoter up: MIN6 insulin promoter up-regulation; actives 0.3% (n = 190,000); z-score at 5 µM; MIN6 insulin promoter-GFP reporter, high-content imaging; active compounds read high; AID 1625;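 active = z-score above 3 at 5 µM with at least 500 cells counted in the well; inconclusive = wells under 500 cells, flagged as cytotoxic or low count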
Autophagy mod: alters autophagy in cells; calls only at 10 µM (by protocol); AID 463193; actives 0.98% (n = 190,000); MEF GFP-LC3 puncta imaging; test concentration mostly 10 µM;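 active = percentage of spot-positive cells more than 3 SD above its plate mean, without a fluorescence outlier flag or 80% toxicity; inconclusive = no clear call, values can overlap the other calls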;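 also: spot-positive cell cutoff set from DMSO-treated cells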
WT yeast gro inh: growth inhibition of WT yeast, mitochondrial fusion screen; mitochondrial fusion phenotypic screen, WT strain; inhibition, % at 10 µM; actives 2.1% (n = 190,000); AID 1362; in the data active = inhibition above about 58%; tested in S. cerevisiae
Rad51 HR inh: Rad51 (human) homologous recombination inhibition. Q06609. hRad51 DNA strand exchange, fluorescence dequenching. inhibition, % at 10 µM. actives 0.085% (n = 200,000). AID 1385;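 active = inhibition above 40% at the single screening dose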;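 also: 0% = DMSO control wells and 100% = blanks with heterologous ssDNA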
Target sequence (Q06609 whole entry, looked up): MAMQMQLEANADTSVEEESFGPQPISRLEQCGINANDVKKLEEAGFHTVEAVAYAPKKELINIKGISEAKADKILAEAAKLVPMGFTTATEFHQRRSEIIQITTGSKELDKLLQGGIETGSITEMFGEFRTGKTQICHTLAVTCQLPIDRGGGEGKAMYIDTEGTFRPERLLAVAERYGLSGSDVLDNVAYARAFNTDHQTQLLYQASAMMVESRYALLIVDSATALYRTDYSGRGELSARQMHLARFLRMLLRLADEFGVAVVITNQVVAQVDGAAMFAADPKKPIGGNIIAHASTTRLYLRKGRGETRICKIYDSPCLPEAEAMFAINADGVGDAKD
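material = hRad51 filaments on single-stranded DNA | timing = filaments 15 min 37 °C, then compound 30 min | signal = FRET fluorescence dequenching, excitation 485 nm, emission 520 nm | benchmarks = control wells and blank wells on each plate | evaluation = percent inhibition relative to plate controls and blanks | compound = 10 µM final, single point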
SKKanGAS inh: blocks kanamycin growth of S. pyogenes SKKanGAS strain | BacTiter-Glo, 6 h | inhibition, % at 7.5 µM | actives 1.3% (n = 300,000);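 active = mean replicate score, as percent of positive control median, at least 50; inconclusive = mean below 50 but one replicate at or above 50; inactive = mean and every replicate below 50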;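 also: strain carries kanamycin resistance gene driven by streptokinase promoter and grows in 40 µg/ml kanamycin; loss of luminescence reflects streptokinase promoter inhibition or plain growth inhibition; 0% = median of DMSO wells and 100% = positive control at its reference dose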
Cl transport mod: modulators of human KCC2 chloride dependent transport. Q9H2X9. KCC2 cells, thallium flux FluoZin-2 fluorescence. B-score of Tl+ flux slope (higher = more flux/activation; lower = inhibition) at 10 µM. actives 2.2% (n = 190,000);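 active = thallium flux slope and its plate-corrected score both differing from the plate sample mean at a set confidence after two filtering rounds, in either direction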;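 also: slope of fluorescence scaled to starting intensity during 10 to 20 s after thallium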
KCC2 secondary: confirmation of human KCC2 transport modulators | shares compounds with Cl transport mod | HEK293-KCC2, thallium flux, FluoZin2 fluorescence; active compounds read high | actives 15% (n = 3,700) | normalised thallium flux (F/F0 slope) at 10 µM;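 active = thallium flux slope above the same plate's solvent-only control mean plus 3 SD; inconclusive = the two replicate wells disagree; inactive = no significant difference from solvent-only control wells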
KCC2 bumet counter: thallium flux despite bumetanide block in KCC2 cells, secondary assay 3. shares compounds with Cl transport mod. HEK293-KCC2 + bumetanide/ouabain, thallium flux FluoZin2; active compounds read high. normalized thallium flux at 10 µM. actives 49% (n = 3,700);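 active = thallium entry rate above the same plate's blocked-transporter control wells by more than 3 SD; inconclusive = the two repeat wells disagree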;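 also: raw slope of fluorescence over initial fluorescence between 10 and 20 s after thallium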
KCC2 sec2: confirmation of human KCC2 transport modulators. actives 23% (n = 3,700). AID 1715. HEK293-KCC2, thallium flux FluoZin2 fluorescence; actives lie on both sides; F/F0 rise rate, 10–20 s post-thallium. normalized thallium flux at 10 µM. shares compounds with Cl transport mod;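 active = thallium flux slope more than 3 SD above or below the plate's solvent-only control mean, mostly below; inconclusive = the two repeat wells disagreed; inactive = no significant shift from solvent-only controls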;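 also: raw slope with 0.1% DMSO as baseline and bumetanide as block control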
HEK293 Tl flux: acts in parental HEK cells, KCC2 counter-screen. actives 46% (n = 3,700). HEK293 parental cells, thallium flux FluoZin2, ouabain; baseline-ratio fluorescence slope, 10–20 s after thallium. shares compounds with Cl transport mod. thallium flux rate (normalised fluorescence) at 10 µM. AID 1716;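 active = thallium flux rate significantly above the same plate's solvent-only control wells, beyond their mean plus 3 SD; inconclusive = the two replicate wells gave conflicting results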
KCC2 retest ouab: KCC2 (human) modulation, ouabain retest | shares compounds with Cl transport mod | HEK293-KCC2, thallium flux FluoZin2 fluorescence; bidirectional: low = inhibitor, high = activator | raw Tl+ flux slope (below DMSO = inhibition, above = activation) at 10 µM | actives 48% (n = 3,700) | AID 1717;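 active = thallium flux slope beyond 3 SD from same-plate DMSO control mean in most replicates, usually higher, sometimes lower; inconclusive = repeat tests gave conflicting results; inactive = no significant difference from controls in most replicates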;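 also: slope of initial-normalized fluorescence between seconds 10 and 20 after thallium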
HEK293 Tl flux2: acts in parental HEK cells, second KCC2 counter-screen; thallium flux slope at 10 µM; HEK293 parental, thallium flux FluoZin-2 fluorescence slope; AID 1718; actives 33% (n = 3,700); shares compounds with Cl transport mod;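 active = thallium flux slope above the same plate's solvent-control mean plus 3 SD in both duplicate wells; inconclusive = duplicate wells that disagreed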;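 also: run without ouabain in cells lacking the KCC2 cotransporter; slope of fluorescence scaled to its starting value between 10 and 20 s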
An asterisk follows results filed as active; i = inactive; ? = inconclusive; . = not tested or not shown.

SMILES | Ins promoter up | Autophagy mod | WT yeast gro inh | Rad51 HR inh | SKKanGAS inh | Cl transport mod | KCC2 secondary | KCC2 bumet counter | KCC2 sec2 | HEK293 Tl flux | KCC2 retest ouab | HEK293 Tl flux2
NC(=O)C(c1ccc(Sc2ccccc2)nn1)c1ccc(Cl)cc1Cl (centres undefined) | -0.64 | i | -7 | 0 | -2 | 4* | 0.008 | 0.0046 | 0.033 | 0.0071 | 0.018 | 0.012
CCOC(=O)c1ccc(NC(=O)c2nc[nH]c2C(=O)NCC(=O)OC(C)(C)C)cc1 | 0.09 | . | . | -8 | 9 | 0.17 | . | . | . | . | . | .
Cc1nc2c(Br)c3nc(C(F)(F)F)[nH]c3c(Br)c2[nH]1 | -0.28 | i | -3 | 3 | -2 | -7.6* | 0.0091 | 0.0063 | 0.037 | 0.0045 | 0.021 | 0.012
COc1cc2c(cc1OC)CN(C(=O)c1cc(S(=O)(=O)N3CCOCC3)c(Cl)cc1Cl)CC2 | . | . | . | . | 3 | . | . | . | . | . | . | .
Cc1cnc(NC(=O)COc2cccc3c2OC(C)(C)C3)s1 | 0.22 | i | 6 | 4 | 1 | . | 0.0085 | 0.0071 | 0.029 | 0.007 | ? | 0.0097
CC/C(=N\NC(=O)c1ccc(Br)cc1)c1ccccc1 | 0.66 | i | 12 | -3 | 3 | 1.4 | . | . | . | . | . | .
CCOC(=O)C1CCN(c2nc(-c3ccccc3)nc3c2oc2ccccc23)CC1 | -0.91 | i | 25 | 5 | 12 | . | . | . | . | . | . | .
O=C(O)Cc1ccc(NC(=O)Nc2ccc3c(c2)OCO3)cc1 | . | . | . | . | 13 | . | . | . | . | . | . | .
CCN(CCCn1c(=S)[nH]c2ccc(N3CCOCC3)cc2c1=O)c1ccccc1 | 0.62 | i | -6 | -4 | 14 | 4.9* | 0.012* | 0.017* | 0.03 | 0.0095* | 0.052* | 0.011*
C(=N\Nc1nc(-c2ccccc2)cs1)/c1ccco1 | 0.14 | i | 19 | -10 | -16 | -4.3* | 0.009 | 0.0053 | ? | 0.0086 | 0.015* | 0.012
CC1=C([N+](=O)[O-])C(c2ccccc2Cl)NC(=O)N1C (centres undefined) | . | . | . | . | -3 | . | . | . | . | . | . | .
COc1cc(OC)c(C2=NOC(C(=O)NCCc3ccccc3)C2)cc1Cl (centres undefined) | -0.39 | i | 4 | 8 | -3 | . | 0.0064 | 0.0043 | 0.026* | 0.007 | ? | 0.0098
Fc1ccc(NC(=S)NNc2ncc(C(F)(F)F)cc2Cl)c(F)c1 | -3.6 | i | 28 | -2 | 10 | 53* | 0.006 | 0.038* | ? | 0.032* | 0.035* | 0.022*
CCOC(=O)C1CCCN(C(=O)c2cc3nc(-c4cccc(OC)c4)cc(C(F)(F)F)n3n2)C1 (centres undefined) | -0.68 | i | 31 | -6 | -3 | . | 0.007 | 0.0044 | 0.029 | 0.0073 | 0.02 | 0.01
O=C(CCS(=O)(=O)Cc1ccccc1)Nc1nc2c(s1)CCCC2 | . | i | -2 | -3 | -4 | . | 0.0056 | 0.0046 | 0.022* | 0.0075 | ? | 0.01
CCc1ccc(C(=O)COC(=O)c2ccc(Cl)nc2)cc1 | -0.21 | i | -3 | 10 | -4 | 0.043 | . | . | . | . | . | .
CCSc1nc2c(cnn2-c2ccccc2)c(=O)n1N | 0.74 | . | . | 20 | 4 | 4.6* | 0.01 | 0.02* | 0.031 | 0.01* | 0.034* | 0.011*
Cc1nc2cc(C(=O)N3c4ccccc4CC3C)ccc2s1 (centres undefined) | 0.06 | i | 0 | 4 | 3 | . | ? | 0.0058 | 0.029 | 0.0066 | 0.02* | ?

Screens (PubChem)
